Ends that are not written are not given here.
Columns and labels:
[1] = Plasma stability, rabbit plasma; type: in vitro ADME
How it was run: (§1)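 K2-EDTA plasma from male animals of each species was incubated with the test compound (1 µM) at 37 °C for 0–4 h, with propantheline bromide (1 µM) as control. Intact compound remaining was measured by LC-MS to give the half-life.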

[2] = Plasma stability, mini-pig plasma; type: in vitro ADME
How it was run: as §1

[3] = Plasma stability, dog plasma; type: in vitro ADME
How it was run: as §1

[4] = Plasma stability, rat plasma; type: in vitro ADME
How it was run: as §1

Safety of AmyP53 in mice = type: in vivo, mouse
How it was run: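 C57BL/6 mice. Preliminary safety run in 5 young (4-month-old) mice: intranasal test compound, then 10 min later stereotaxic SNpc injection of test compound, then daily intranasal dosing for 7 days. Full study used 7 per group: saline, human α-synuclein protofibrils (50 µM in 0.9% NaCl, pre-incubated 37 °C for 3 days), or protofibrils plus test compound (100 µM). Injections were bilateral into the SNpc, 2.5 µL, under isoflurane. The co-treated group then received daily intranasal dosing for 35 days.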

plasma proteins [5] = experiment: Plasma protein binding by rapid equilibration dialysis; type: in vitro ADME, mini-pig
How it was run: (§2)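 Rapid equilibrium dialysis used K2-EDTA plasma from male animals of each species. The test compound (5 µM) was incubated for 2 h at 37 °C, with propranolol (1 µM) as control. Samples were analysed by LC-MS/MS, with response taken as the analyte-to-internal-standard peak area ratio. Unbound fraction = receiver-side response / donor-side response.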

[6] = test system: male and female New Zealand White rabbits; experiment: 14-Day repeated tolerability/toxicity study, intranasal; type: in vivo, rabbit; conditions: male and female rabbits, 0.1, 1 and 5 mg/kg BW/day, 14 days
How it was run: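 GLP study run by a contract lab. Male and female New Zealand White rabbits were dosed intranasally with the test compound daily for 14 days at 0.1, 1.0 and 5.0 mg/kg body weight/day, followed by a 14-day recovery period, with toxicokinetics. Read-outs: local reaction, mortality, clinical signs, body weight, food consumption, clinical pathology, ophthalmoscopy, organ weight, haematology, coagulation, clinical chemistry and histopathology of a full tissue list.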

plasma proteins [7] = experiment: Plasma protein binding by rapid equilibration dialysis; type: in vitro ADME, rabbit
How it was run: as §2

female Wistar rats = conditions: initial studies; cited from earlier work
plasma proteins [8] = experiment: Plasma protein binding by rapid equilibration dialysis; type: in vitro ADME, rat
How it was run: as §2

[9] = cited from earlier work
[10] = test system: male and female Wistar rats; experiment: Dose range finding, intranasal route; type: in vivo, rat; conditions: GLP, 0.2, 1 and 5 mg/kg BW every two days during five days
plasma proteins [11] = experiment: Plasma protein binding by rapid equilibration dialysis; type: in vitro ADME, dog
How it was run: as §2

[12] = test system: male and female Sprague Dawley rats; experiment: 28-Day repeated dose toxicity, intranasal; type: in vivo, rat
mini-pig plasma proteins = experiment: rapid equilibration dialysis
rabbit plasma proteins = experiment: rapid equilibration dialysis
dog plasma proteins = experiment: rapid equilibration dialysis
rat plasma proteins = experiment: rapid equilibration dialysis
[13] = K2-EDTA plasma from male animals, 400 µL, 1 µM, 37 °C, 0–4 h, cold acetonitrile quench, LC-MS/MS
[14] = 5 mice, intranasal, then SNpc injection of AmyP53, then 7 days daily intranasal
[15] = 35-day treatment, SNpc co-injection then daily intranasal, n = 7 per group
[16] = rats, intranasal administration
[17] = RED, K2-EDTA plasma from male animals, 2 h at 37 °C, AmyP53 5 µM, Propanolol 1 µM, LC-MS/MS

Molecule: CC(C)[N+](C)(CCOC(=O)C1c2ccccc2Oc2ccccc21)C(C)C [Propantheline, Propantheline bromide, reference compound]
- t1/2 in rabbit plasma [1, 13]: 0.283 h
- t1/2 in mini-pig plasma [2, 13]: 2.98 h
- t1/2 in dog plasma [3, 13]: 1.73 h
- t1/2 in rat plasma [4, 13]: 3.78 h

Molecule: KEGVLYVGHHTK [AmyP53]
- half-life at 1 µM ([1]; male, rabbit, K2-EDTA plasma): 10 h
- body mass, preliminary safety assessment (Safety of AmyP53 in mice; [14]): stable
- overall result of preliminary safety assessment (Safety of AmyP53 in mice; [14]): safe
- effect on body weight of treated mice (Safety of AmyP53 in mice; [15]): did not display any significant effect
- impact on overall behavior (Safety of AmyP53 in mice; [15]): did not induce any negative impact
- fraction unbound at 2 h, 5 µM (plasma proteins [5]; male, pig, K2-EDTA plasma): 0.186
- half-life at 1 µM ([2]; male, pig, K2-EDTA plasma): 6.07 h
- toxicity / tolerability of repeated intranasal administration in rabbits [6]: no systemic or local toxicity
- fraction unbound at 2 h, 5 µM (plasma proteins [7]; male, rabbit, K2-EDTA plasma): 0.183
- half-life at 1 µM ([3]; male, dog, K2-EDTA plasma): 1.38 h
- maximal tolerated dose, one-week intranasal administration (female Wistar rats): > 5 mg/kg body weight
- maximal tolerated dose, one-week intravenous administration (female Wistar rats): > 80 mg/kg
- half-life at 1 µM ([4]; male, rat, K2-EDTA plasma): 13.1 h
- fraction unbound at 2 h, 5 µM (plasma proteins [8]; male, rat, K2-EDTA plasma): 0.066
- half-life of AmyP53 in the brain ([9]; approximate statement in discussion): about 1 h
- Cmax in brain tissue [9, 16]: 1766 ng/mL
- T1/2 in brain tissue [9, 16]: 1.02 h
- Tmax in brain tissue [9, 16]: 5 min
- maximal intranasal dose without any signs of toxicity or dysfunction [10]: The maximal intranasal dose of AmyP53 without any signs of toxicity or dysfunction, is greater or equal to 5 mg/kg BW in both male and female Wistar rats.
- fraction unbound at 2 h, 5 µM (plasma proteins [11]; male, dog, K2-EDTA plasma): 0.154
- intranasal no-observed adverse effect level (NOAEL) ([12]; male and female Sprague Dawley rats, GLP, every day for 28 days followed by 14 days of recovery): 5 mg/kg BW/day
- tolerability of repeated intranasal administration, 28 days ([12]; male and female rats, 0.1, 1.0 and 5.0 mg/kg body weight/day, 28 days and 14 days of recovery): well tolerated

Molecule: CC(C)NCC(O)COc1cccc2ccccc12 (stereo not shown) [Propranolol, reference compound]
- bound to plasma protein %, mini-pig plasma (plasma proteins [5]; [17]): 85.2 ±0.9%
- bound to plasma protein %, rabbit plasma (plasma proteins [7]; [17]): 74.8 ±1.1%
- bound to plasma protein %, rat plasma (plasma proteins [8]; [17]): 89.8 ±0.1%
- bound to plasma protein %, dog plasma (plasma proteins [11]; [17]): 86.5 ±1.0%

B1: AmyP53 (peptide)
peptide: KEGVLYVGHHTK
- bound to plasma protein % (mini-pig plasma proteins): 81.4%
- bound to plasma protein % (rabbit plasma proteins): 81.7%
- bound to plasma protein % (dog plasma proteins): 84.6%
- bound to plasma protein % (rat plasma proteins): 93.4%

Source: article PMC11914484 (Scientific Reports, 2025)
